The source of these data is PMC11436873 (Nature Communications, 2024).

Data set [1] can be described thus: kinetic aqueous solubility.
For a further data set, the system named is HCT-8 cells. Put plainly: host cell cytotoxicity, CellTiter AQueous. The data set is classed as cell-based, human. In a few lines: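 HCT-8 cells are grown in RPMI 1640 with 10% heat-inactivated FBS and penicillin/streptomycin at 37 °C, 5% CO2, used at passages 9–39. Confluent (>95%) monolayers get varying compound concentrations for 48 h. MTS reduction is read at 490 nm, blanked against trypsinised wells, and expressed as % viability versus DMSO. TC50 is curve-fitted; the selectivity index is the […].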

The subject of data set [2] is C. parvum. Description: NOD SCID gamma mouse model of cryptosporidiosis, fecal parasite shedding by qPCR. The data set is classed as in vivo. As to conditions: NSG mice. In a few lines:
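Male NSG mice aged 4–5 weeks are infected with C. parvum oocysts. Oral gavage starts 7 (or 14) days post-infection and runs 7 days. Dosing stock in DMSO is diluted into 1% HPMC (5% DMSO final, 100 μL per dose), with a paromomycin control. Fecal shedding per mg feces is measured by qPCR at treatment start, at treatment end and one week later. n = 4 mice per group, mean and SEM.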

The subject of the next data set is Cryptosporidium. The conditions noted are these: cited from earlier work.
The subject of data set [3] is C. parvum. Description: Cryptosporidium rate-of-action assay in HCT-8 cells. The conditions noted are these: for parasite elimination in rate-of-action assay: nitazoxanide at EC90, highest tolerated concentration. It counts as cell-based, Cryptosporidium parvum. In a few lines: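 HCT-8 monolayers (>90% confluent) are infected with C. parvum sporozoites excysted with 10 mM HCl and then 2 mM taurocholate. […] Cells are fixed, stained with V. villosa lectin and Hoechst, and counted by epifluorescence. Counts are normalised to host nuclei and DMSO wells, then fitted to one-phase exponential decay. Four wells per condition.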

The nature of data set [4]: NSG mouse weights and tolerability during efficacy testing. It counts as in vivo, Mus musculus (NOD SCID gamma mice). As to conditions: 50 mpk twice daily, 7 days.
The subject of a further data set is 47 human targets. Description: Eurofins SafetyScan47 panel, whole panel. As to conditions: dose-response up to 30 μM.
Another data set deals with C. hominis Tu502 strain. Put plainly: C. hominis growth in HCT-8 cells, same method. It counts as cell-based. As to conditions: Cryptosporidium hominis, HCT-8, read-out: C. hominis EC50. In a few lines: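 TU502 oocysts, used within 1 month, excysted with 10 mM HCl (10 min, 37 °C) and then 2 mM sodium taurocholate in PBS (10 min, 16 °C). Material from 5500 oocysts/well was added to >95% confluent HCT-8 monolayers (passages 9–39, 37 °C, 5% CO2). Compound went in 3 h post-infection, with nitazoxanide as control. At 48 h, cells were fixed with paraformaldehyde and stained with fluorescein-Vicia villosa lectin plus Hoechst.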

The target of the next data set is hERG potassium channel (Homo sapiens, UniProt Q12809). Description: hERG [3H]-dofetilide competitive binding. As to conditions: probe [3H]-dofetilide. In general terms: hERG is a cardiac potassium channel; its block is linked to QT prolongation.
Chain of hERG potassium channel (Q12809 whole entry): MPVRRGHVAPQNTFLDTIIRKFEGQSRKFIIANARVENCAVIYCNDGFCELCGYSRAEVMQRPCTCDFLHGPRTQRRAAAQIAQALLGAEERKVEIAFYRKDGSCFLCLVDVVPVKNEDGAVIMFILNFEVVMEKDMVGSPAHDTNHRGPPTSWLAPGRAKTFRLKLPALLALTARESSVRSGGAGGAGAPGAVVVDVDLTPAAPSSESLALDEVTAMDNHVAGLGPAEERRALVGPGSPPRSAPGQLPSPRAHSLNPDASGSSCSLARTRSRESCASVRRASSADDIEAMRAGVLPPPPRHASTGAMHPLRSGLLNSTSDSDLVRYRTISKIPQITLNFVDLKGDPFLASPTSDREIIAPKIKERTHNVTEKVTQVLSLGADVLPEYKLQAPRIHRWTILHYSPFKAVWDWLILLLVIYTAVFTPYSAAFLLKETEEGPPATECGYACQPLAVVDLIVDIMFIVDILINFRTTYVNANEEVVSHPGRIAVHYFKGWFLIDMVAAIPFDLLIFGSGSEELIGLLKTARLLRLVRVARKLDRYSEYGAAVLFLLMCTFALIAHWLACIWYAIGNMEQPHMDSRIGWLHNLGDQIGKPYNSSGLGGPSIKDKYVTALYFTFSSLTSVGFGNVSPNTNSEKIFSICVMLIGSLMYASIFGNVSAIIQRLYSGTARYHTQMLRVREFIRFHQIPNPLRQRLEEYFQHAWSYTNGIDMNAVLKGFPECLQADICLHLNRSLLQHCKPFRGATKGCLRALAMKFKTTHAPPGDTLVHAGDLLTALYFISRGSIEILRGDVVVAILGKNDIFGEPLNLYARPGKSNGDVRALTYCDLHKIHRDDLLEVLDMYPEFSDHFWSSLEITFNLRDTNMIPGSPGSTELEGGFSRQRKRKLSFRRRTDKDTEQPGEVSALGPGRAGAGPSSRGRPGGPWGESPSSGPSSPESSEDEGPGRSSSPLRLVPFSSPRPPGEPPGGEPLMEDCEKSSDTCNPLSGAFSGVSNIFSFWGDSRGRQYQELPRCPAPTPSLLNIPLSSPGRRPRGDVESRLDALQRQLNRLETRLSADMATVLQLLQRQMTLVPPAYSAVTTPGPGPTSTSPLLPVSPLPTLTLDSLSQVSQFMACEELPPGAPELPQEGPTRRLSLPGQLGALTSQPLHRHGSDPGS
Data set [5] has as its system C. parvum CpPDE1 Val900Ala. Description: HCT-8 cell growth assay, CRISPR CpPDE1 Val900Ala mutant parasite. It counts as cell-based. The conditions noted are these: Cryptosporidium parvum, HCT-8, read-out: EC50, CpPDE1 V900A, HCT-8 cell growth assay.
The subject of the next data set is human PDE-V. The conditions noted are these: read-out: IC50 for human PDE-V; cited from earlier work.

≈ marks a conversion by molar mass, not a printed value. A value given as a limit tells only on which side of the number the result lay.

Usually kinetic solubility stands for the concentration staying in solution when a stock, usually in DMSO, is diluted into the medium. In turn, `COc1ccc(CNc2nc(-c3ccc(C(=O)O)cc3)nc3c2c2ccccc2n3C)cc1Cl` [PDEi4] showed a kinetic solubility at 2 h in data set [1] (PBS, pH 7.4, aqueous buffer, kinetic from dmso stock) of 21 µM (≈ 9.93 µg/mL). The compound also showed a selectivity index with HCT-8 cells (HCT-8 TC50 vs C. parvum EC50) of 100. The “efficacy, 7-day dosing” value in the data set on C. parvum [2] (50 mpk twice daily oral) was “no significant effect”.

As for `CC(=O)Oc1ccccc1C(=O)Nc1ncc([N+](=O)[O-])s1` [nitazoxanide], in the data set with Cryptosporidium, the “effectiveness in AIDS patients” value is listed as “equivalent to a placebo” and the effectiveness in children was ~ 56%. For the same compound, the “parasite elimination in rate-of-action assay” value in the data set on C. parvum [3] is recorded as “no nitazoxanide-dependent parasite elimination occurred”. In addition, in the data set on C. parvum [3] (listed as NTZ), the “parasite elimination in rate-of-action assay” value is listed as “No exponential decay curve could be fit”.

By EC50 is commonly meant the concentration at which the effect is half-maximal. As usually defined, the inhibition is the drop in the measured response relative to a control, in per cent. Consider `CCc1nn(C)c2nc(-c3ccc(C(=O)O)cc3)nc(NCc3ccc(F)cc3)c12` [PDEi5, 4-(3-ethyl-4-((4-fluorobenzyl)amino)-1-methyl-1H-pyrazolo[3,4-d]pyrimidin-6-yl)benzoic acid], for which the “fall of mean mouse weight in the final days of treatment” value in data set [4] was ~ 5%. Further, in the data set with 47 human targets, the “SafetyScan47 EC50/IC50 for 45 of 47 targets” value was over 30 µM. Also, the solubility (kinetic) in data set [1] (aqueous solution, pH 7.4) was found to be 200 µM (≈ 81.1 µg/mL). In addition, the EC50 in the data set on C. hominis Tu502 strain was 4.7 µM. Besides, on hERG potassium channel, the inhibition at 10 µM was -14.7%. Also, the “toxicity to the HCT-8 cell line” value in the data set with HCT-8 cells (100 μM, highest concentration tested) is on record as “non-toxic”. For the same compound, the “time required for 99.9% parasite reduction” value in the data set with C. parvum [3] (in the absence of host immune help) is recorded as ~ 107 h. The “reduction of parasite shedding after 7 days of treatment” value with C. parvum [2] (50 mpk twice daily oral) is recorded as ~ 99%. The relapse after treatment result in the data set on C. parvum [2] (after 7-day dosing) is listed as “infection relapsed within a week of stopping treatment”.

In general, IC50 refers to the concentration needed to halve the response being measured. For `CCCc1nn(C)c2c(=O)[nH]c(-c3cc(S(=O)(=O)N4CCN(C)CC4)ccc3OCC)nc12` [sildenafil], in data set [5], the EC50 came to 14 µM. Also, the IC50 in the data set with human PDE-V was 0.0035 µM.
